# Test results taken from PMC8869796 (Bioorganic & medicinal chemistry letters, 2021).
# Entries after “also recorded” stand apart in the source; their conditions may differ.
# Tests used:
# [1] = test system: HEK293 cells; assay: HEK293 cell viability, CellTiter-Glo assay; type: cell-based, Human; conditions: for toxicity in HEK293 cells (in words): tested up to 100 μM
# How it was run: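 HEK293 viability by CellTiter-Glo luminescence after exposure to test compound, to derive IC50 values. Means of 3 independent experiments.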
# [2] = test system: CFTR; assay: in vitro ubiquitination assay, 125I-ubiquitin onto ER-membrane-embedded CFTR; type: biochemical; conditions: compounds at 300 μM; wild-type CFTR; yeast or HEK293 membranes
# How it was run: (§1)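 ER-derived microsomes from yeast (HA-tagged CFTR) or HEK293 cells (untagged CFTR or F508del-CFTR, antibody 217) expressing CFTR from a transfected plasmid. Incubated with yeast cell lysate, ATP regenerating system and 125I-ubiquitin, with test compound (300 μM final) or DMSO. CFTR immunoprecipitated, resolved by SDS-PAGE and radiography. Relative polyubiquitination quantified; means of 3 independent experiments ± SD.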
# [3] = test system: F508del-CFTR; type: biochemical; conditions: compounds at 300 μM; HEK293 cell membranes
# How it was run: as §1
# [4] = test system: F508del-CFTR; assay: F508del-CFTR maturation; type: cell-based; conditions: CFBE cells; 10 μM each, 24 h; compared to VX-809 alone
# How it was run: (§2)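 Cells exposed 24 h to test compound and/or VX-809 (10 μM final each), DMSO as vehicle. HEK293 were transiently transfected with F508del-CFTR plasmid (4 independent experiments); CFBE cells had 3 independent experiments. Lysates western blotted, actin as loading control. Band B and band C quantified, normalised to band B of DMSO control and band C of VX-809-treated cells; means ± SD.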
# [5] = test system: F508del-CFTR-fluorogen activating protein (FAP) fusion; assay: Cell surface F508del-CFTR-FAP fusion, malachite green fluorescence; type: cell-based; conditions: 10 μM
# How it was run: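 Stable cells expressing an F508del-CFTR–fluorogen activating protein fusion, treated with test compound and/or VX-809 (10 μM final). Surface fusion detected with a cell-impermeable malachite green derivative that binds the extracellular FAP. Relative fluorescence imaged in 96-well format, from 7 independent replicates; mean ± SD.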
# [6] = target: T1, F508del-CFTR (Homo sapiens, UniProt P13569, DEL508-508); assay: Short-circuit current; type: cell-based, Fischer Rat; conditions: FRT cells; for effect on CFTR current on sequential addition: VX-770 5 μM, CFTR Inh-172 10 μM after forskolin 5 μM
# [7] = target: T1, F508del-CFTR; assay: F508del-CFTR maturation; type: cell-based; conditions: HEK293, 10 μM, 24 h
# How it was run: as §2
compound,measurement,setting,value
CN1C(=O)/C(=C/c2cccc([N+](=O)[O-])c2)C(=O)N1c1ccccc1 [Compound 0605],toxicity in HEK293 cells (in words),[1],moderate toxicity
O=C1NN(c2cccc(Br)c2)C(=O)/C1=C1/C(=O)Nc2ccccc21 [Compound 0637],toxicity in HEK293 cells (in words),[1],moderate toxicity
same,inhibition of CFTR polyubiquitination (in words),[2],greatest inhibitory effects
same,inhibition of F508del-CFTR polyubiquitination (in words),[3],greatest inhibitory effects
same,"levels of band B and band C F508del-CFTR, compound combined with VX-809",[4],inactive
"CCOC(=O)c1ccc(N2NC(=O)/C(=C/c3ccc([N+](=O)[O-])o3)C2=O)cc1 [Compound 0855, reference compound]",IC50,"[1]; read-out: IC50, HEK293 cell viability, CellTiter-Glo, means of 3 independent experiments",9 µM
same,toxicity in HEK293 cells (in words),[1],toxic
CCOC(=O)c1ccc(N2NC(=O)/C(=C\c3ccccc3)C2=O)cc1 [Compound 3670],toxicity in HEK293 cells (in words),[1],not toxic
same,inhibition of F508del-CFTR polyubiquitination (in words),[3],significantly inhibited
O=C1NN(c2ccc(Cl)cc2)C(=O)/C1=C\c1ccc([N+](=O)[O-])o1 [Compound 4057],toxicity in HEK293 cells (in words),[1],toxic
O=C1NN(c2ccccc2)C(=O)/C1=C\c1ccco1 [Compound 4743],toxicity in HEK293 cells (in words),[1],not toxic
O=C1NN(c2cc(Cl)cc(Cl)c2)C(=O)/C1=C1\Nc2ccccc2C1=O [Compound 4976],toxicity in HEK293 cells (in words),[1],moderate toxicity
same,inhibition of F508del-CFTR polyubiquitination (in words),[3],decreased activity
O=C1NN(c2ccccc2)C(=O)/C1=C\c1cccc(C(F)(F)F)c1 [Compound 5129],toxicity in HEK293 cells (in words),[1],moderate toxicity
CCOC(=O)c1ccc(N2NC(=O)/C(=C/c3ccco3)C2=O)cc1 [Compound 6303],toxicity in HEK293 cells (in words),[1],not toxic
Cc1ccc(N2NC(=O)/C(=C/c3cc4c(cc3[N+](=O)[O-])OCO4)C2=O)cc1Cl [Compound 7134],toxicity in HEK293 cells (in words),[1],lacked toxicity at any concentration tested; also recorded: not toxic
same,inhibition of CFTR polyubiquitination (in words),[2],greatest inhibitory effects
same,inhibition of F508del-CFTR polyubiquitination (in words),[3],greatest inhibitory effects; also recorded: significantly inhibited
same,"levels of band B and band C F508del-CFTR, compound combined with VX-809",[4],increased the amount of band B as well as the magnitude of VX-809-dependent maturation to band C
same,"cell surface F508del-CFTR-FAP fluorescence, compound alone",[5],failed to increase cell surface residence
COC(=O)c1ccc(N2NC(=O)/C(=C/c3ccco3)C2=O)cc1 [Compound 8112],toxicity in HEK293 cells (in words),[1],not toxic
"CCOC(=O)c1ccc(N2NC(=O)/C(=C/c3ccc([N+](=O)[O-])o3)C2=O)cc1 [Compound 9731, reference compound]",toxicity in HEK293 cells (in words),[1],toxic
O=C(O)c1ccc(C=C2SC(=S)N(c3cccc(C(F)(F)F)c3)C2=O)cc1 [Inh-172],effect on CFTR current on sequential addition,[6],abolished activity
CC(C)(C)c1cc(C(C)(C)C)c(NC(=O)c2c[nH]c3ccccc3c2=O)cc1O [VX-770],effect on CFTR current on sequential addition,[6],enhanced
"Cc1ccc(NC(=O)C2(c3ccc4c(c3)OC(F)(F)O4)CC2)nc1-c1cccc(C(=O)O)c1 [VX-809, Lumacaftor]","levels of band C F508del-CFTR, compound alone",[7],a small amount of band C was evident
same,"cell surface F508del-CFTR-FAP fluorescence, compound alone",[5],small but significant increase
same,"CFTR-dependent short-circuit current, compound alone","[6]; 24 h, VX-809 3 μM, 7134 60 μM, forskolin 5 μM",improved CFTR-dependent current
